CHRM1 agonist – activates human CHRM1 receptor; CHO-K1 hM1, Fluo-8 calcium fluorescence, agonist mode; 0% DMSO, 100% acetylcholine EC100; activation, % at 3 µM; 360,000 tested, 0.33% active; AID 588814;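 active means activation above the run's mean compound activation plus 3 SD, cut at about 16% in these data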;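 further: peak over basal fluorescence ratio within a 140 s kinetic read after compound addition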
Target sequence (P11229 whole entry, looked up): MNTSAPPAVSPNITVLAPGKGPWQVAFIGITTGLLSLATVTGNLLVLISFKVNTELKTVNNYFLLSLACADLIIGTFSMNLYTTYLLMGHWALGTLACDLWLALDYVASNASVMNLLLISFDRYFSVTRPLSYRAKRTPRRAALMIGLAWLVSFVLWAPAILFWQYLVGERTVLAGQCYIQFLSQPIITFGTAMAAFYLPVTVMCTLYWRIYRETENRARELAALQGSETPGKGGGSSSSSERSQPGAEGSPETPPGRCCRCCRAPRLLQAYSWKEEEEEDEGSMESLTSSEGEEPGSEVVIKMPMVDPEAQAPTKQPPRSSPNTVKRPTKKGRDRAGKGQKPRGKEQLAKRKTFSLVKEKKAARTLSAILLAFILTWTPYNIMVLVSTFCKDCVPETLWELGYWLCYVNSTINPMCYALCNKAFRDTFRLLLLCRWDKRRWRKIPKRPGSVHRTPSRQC
M1 antag – blocks human M1 muscarinic receptor. P11229. 360,000 tested, 1.3% active. CHO-K1 hM1, Fluo-8 calcium fluorescence, ACh EC80 antagonist. AID 588852. inhibition, % at 3 µM;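 active means percent inhibition above its own plate's cutoff, namely the mean of that plate's compound wells plus 3 SD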;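 further: peak over basal fluorescence ratio during 140 s after agonist addition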
TAAR1 agonist – human TAAR1 agonism; 360,000 tested, 0.99% active; activation, % at 3 µM; AID 624467; CHO RD-HGA16 TAAR1, Fluo-8 calcium fluorescence; vehicle wells 0%, saturating PEA agonist 100%;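 active means activation above the mean activation of all test compounds in the run plus 3 SD, cut at about 38% in these data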
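Test system: RD-HGA16 (CHO) cells co-expressing Gα16 and hTAAR1; dosing: one-point dosing at 3 µM (nominal); timing: 17-24 h seeding, 75 min 37 °C dye, 30 min RT; signal: kinetic Fluo-8 calcium fluorescence; read-out basis: % activation relative to PEA EC100 response; controls: DMSO and PEA EC100; replicates: n 1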
HTR2A ag – agonists of mouse serotonin 5-HT2A receptor (HTR2A); P35363; CHO-K1 mHTR2A beta-arrestin complementation, luminescence; percent of 30 µM serotonin response; activation, % at 7.6 µM; 360,000 tested, 0.66% active;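 active means activation above a run cutoff, the mean activation of all tested compounds plus 3 SD, cut at about 14% in these data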
M1 PAM – human CHRM1 positive allosteric modulation; CHO-K1 hM1, Fluo-8 calcium fluorescence, ACh EC20; 0% = ACh EC20, 100% = maximal ACh; activation, % at 3 µM; 360,000 tested, 0.088% active; in the data active means activation above about 19%, passing the limit was not always enough
TAAR1 antag – antagonists of human TAAR1; 360,000 tested, 1.5% active; inhibition, % at 3 µM; CHO RD-HGA16 TAAR1, Fluo-8 calcium fluorescence, antagonist; Q96RJ0;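 active means inhibition above a per-plate cutoff, the mean inhibition of test compounds on that plate plus 3 SD, cut at about 49% in these data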
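Test system: CHO RD-HGA16 cells bearing hTAAR1 | Reagent: β-PEA, EC80 | Compound dosing: 3 µM, single point | Schedule: Dye loading 75 min at 37 °C, then 30 min room temperature | Signal: Calcium fluorescence with Fluo-8 | Evaluation: Percent inhibition of PEA-evoked calcium signal, max/basal emission ratio | Control set: DMSO-only wells and EC80 β-PEA-stimulated wells | Repeats: Singlicate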
Hits are given with their value; - = inactive; . = no result shown. Most compounds without a hit are left out; they make up all but 3.9% or so of the library.

SMILES	CHRM1 agonist	M1 antag	TAAR1 agonist	HTR2A ag	M1 PAM	TAAR1 antag
Cc1cccc(N2C(=O)CS/C2=N\NC(=O)c2cccnc2)c1C	-	-	-	-	-	-
CCn1c(CCn2ccnc2C)n[nH]c1=S	28	-	-	-	-	-
COC(=O)[C@]12C[C@H](CC(=O)NCCCCc3ccccc3)C(=O)N(Cc3ccccc3)C1=C[C@H](C(C)C)O[C@@H]2C1CC1	.	.	-	.	.	-
Cc1cc(C)cc(NC(=O)Cn2ncn3c(cc4ccccc43)c2=O)c1	-	-	39	-	-	-
O=C(O)c1ccc(N/N=C/c2ccc(OC(=O)c3ccccc3Cl)cc2)cc1	-	-	-	-	-	58.2
Cc1nnc(NC(=O)CSc2nnc(CNC(=O)c3ccccc3F)n2C(C)C)s1	-	-	-	-	-	-
OC1(c2ccc(Cl)cc2)CCN(Cc2c[nH]c3ccccc23)CC1	22.3	-	-	-	-	-
COc1ccc(C(=O)CSc2nnc(CN3CCCCC3)n2-c2ccc(F)cc2)cc1	16.5	-	47.1	-	-	-
CCCC(O)(c1ccc(Cl)cc1)C(CN1CCOCC1)c1ccccc1 (stereo unspecified)	-	60.9	-	-	-	-
CC1CCCC(C)N1CCCNC(=O)c1csc2c1CCCCC2 (stereo unspecified)	-	-	-	-	-	-
CCc1c(C(=O)N/N=C/c2cccs2)nnn1-c1nonc1N	-	-	-	-	-	-
CCCn1c(N)c(Sc2ccccc2[N+](=O)[O-])c(=O)n(CCC)c1=O	-	-	-	-	-	-
Cc1ccnc(NS(=O)(=O)c2ccc(NC(=O)CCc3ccccc3)cc2)n1	-	-	-	-	-	-
CCN(c1ccccc1)S(=O)(=O)c1cc(C(=O)Nc2ccc(F)c(F)c2)ccc1F	-	32.6	-	-	-	56.5
CC(=O)c1c(C)nc2ccccc2c1N	-	-	-	-	-	-
CC1(C)CC(=O)C=C(Nc2ccc(O)c(C(=O)O)c2)C1	-	-	-	-	30	-
CCOc1cc(CNCc2cccnc2)cc(Br)c1OCC(N)=O	-	-	-	-	-	-
COc1ccc(CCNC(=O)/C=C/C(=O)O)cc1OC	-	-	40.6	-	-	-
CCC(=O)NC1=C(Cl)C(=O)C(NC(=O)CC)=C(Cl)C1=O	-	-	46	-	-	50
COC(=O)c1ccc(NC(=O)Cn2nc(-c3ccncc3)nc2SCC(=O)Nc2nccs2)cc1	-	32.8	-	-	-	-
O=C(CSc1ccc2ccccc2c1)Nc1ccncc1	-	31	-	-	-	-
COc1cccc(OC2(C)CCN(Cc3ccc(-c4ccccn4)cc3)C2)c1 (stereo unspecified)	-	-	-	-	-	-
O=C(Nc1nc(-c2ccccc2)cs1)c1ccc2c(=O)n3c(nc2c1)CCCCC3	-	33	-	-	-	59
O=C(Nc1ccc(Cl)c(Cl)c1)c1ccc(Cl)c(Cl)c1	-	37	-	-	-	-
O=C(Nc1cccc(Cl)c1)Nc1cc(S(=O)(=O)N2CCCCC2)ccc1Cl	-	25	-	-	-	-
O=C(NCCNC(=O)c1ccc(-c2cc(Cl)ccc2Cl)o1)c1cnccn1	-	-	43	-	-	-
Cc1cccc(NS(=O)(=O)c2cc(C(=O)N3CCc4ccccc4C3)ccc2Cl)c1C	-	-	-	-	-	56
Oc1c(Br)cccc1/C=N/c1ncn[nH]1	-	-	-	-	-	-

Assay outcomes as filed in PubChem.
